# Hit rate of the full screen: of about 240,000 compounds, about 950 (0.4%) were called active.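 How the source made its calls: active means lipid droplet intensity inhibited by at least 50%, with more than 500 cells counted; inconclusive means wells with under 300 cells, treated as cytotoxic; inactive means the rest.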 The sample as a whole holds a higher share of actives than the screen did.
# Assay: oleate-induced lipid droplet accumulation in AML12 cells – imaging, high-throughput imaging, BODIPY stain, primary screen (AID 1656);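 on cell count: cells counted across two imaged fields per well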
# Conditions: AML12 mouse hepatocytes, oleate lipid droplets, at 6.5 µM; cell count: measured here: cell count, cytotoxicity flag; inhibition: stronger effect = higher value
# How it was run: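 material = mouse AML12 hepatocyte cell line, fixed after treatment | also added = 100 µM oleic acid challenge | doses = compound at 6.5 µM only | schedule = overnight exposure | technique = Image-based BODIPY and DAPI two-channel analysis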
Structure (SMILES),cell count [cells],inhibition
CCOCCCN(C)C1CCN(C(=O)c2oc3ccccc3c2NC(=O)COc2cccc(C)c2)CC1,640,-24.8% (inactive)
CCC(C(=O)NCc1ccc(OC)cc1)n1nc(C)n2c(cc3occc32)c1=O (stereo unspecified),780,-2.7% (inactive)
Cc1cccc(N2CCN(C(=O)c3cccc(N4C(=O)C5C6C=CC(C6)C5C4=O)c3)CC2)c1C (stereo unspecified),793,-0.4% (inactive)
COc1ccc(CCNC(=O)CCc2cn(C)c3ccccc23)c(OC)c1,811,15.9% (inactive)
CN(C)c1ccc(/C=N/Nc2cc(N3CCOCC3)nc(N3CCOCC3)n2)cc1,716,-2.2% (inactive)
COCCc1nn2c(=O)cc(COC(=O)c3cc(OC)c(OC)c(OC)c3)nc2s1,701,7.1% (inactive)
CCOC(=O)c1cccc(NC(=O)CCc2nnc3ccc(N4CCOCC4)nn23)c1,652,-5.8% (inactive)
Cc1c2cnn(CC(=O)NCCCN3CC(C)CC(C)C3)c(=O)c2c(C)n1Cc1ccc(Cl)cc1 (stereo unspecified),643,-27.4% (inactive)
Cc1cc(C(=O)Cn2cnc3cc([N+](=O)[O-])ccc3c2=O)c(C)n1CC1CCCO1 (stereo unspecified),680,-0.6% (inactive)
COC(=O)c1cc(NS(=O)(=O)c2ccc3c(c2)c(=O)n(C)c(=O)n3C)cc(C(=O)OC)c1,716,-11.5% (inactive)
C/C(=N\NC(=O)COc1ccc(C)cc1[N+](=O)[O-])c1ccc2c(c1)OCCO2,706,-6.5% (inactive)
Cc1nc(SCC(=O)Nc2cc(C)on2)c2c3c(sc2n1)CCCC3,678,5.3% (inactive)
COCCCNC(=O)CN1C(=O)CSc2ccc(S(=O)(=O)N3CCOCC3)cc21,798,59.7% (active)
CCc1ccc(C(CNc2nc(C(F)(F)F)nc3ccccc23)N(C)C)cc1 (stereo unspecified),654,-18.7% (inactive)
COc1ccc(/C=C2\SC(=S)N(CCCC(=O)NC3CCCC3)C2=O)cc1OC,711,-15.3% (inactive)
COc1ccccc1N1CCN(S(=O)(=O)c2ccc3c(c2)NC(=O)CS3)CC1,687,-12.7% (inactive)
CCCc1cc(=O)oc2cc(OCC(=O)Nc3ccc(CN4CCOCC4)cc3)c(Cl)cc12,636,-0.7% (inactive)
CCOC(=O)CC1(NC(=O)c2cc(COc3cncc(Cl)c3)on2)CCCCC1,665,11.8% (inactive)
CCCCN1C(=O)/C(=C/C=C2/C=Cc3ccccc3N2CC)SC1=S,734,56.1% (active)
COc1cc(/C=N/NC(=O)Nc2ccccc2)ccc1OCCOc1ccccc1C,674,94.6% (active)
O=C1Nc2ccc(Br)cc2/C1=N/N=C/C1=C(N2CCOCC2)C(=C\c2ccccc2)/CC1,750,55.6% (active)
COC(=O)c1ccc(COc2ccc(/C=C/C(=O)c3ccc(OC)c(CSCC(=O)O)c3)cc2OC)cc1,891,-2% (inactive)
O=C(Nc1ncc([N+](=O)[O-])s1)C1COc2ccccc2O1 (stereo unspecified),840,-18.9% (inactive)
O=C(c1ccc(OC2CCN(C/C=C/c3ccc(F)cc3)CC2)cc1)N1CCCCC1,815,2% (inactive)
CC(C)(C)NS(=O)(=O)c1ccc(NC(=O)C2CCCO2)cc1 (stereo unspecified),829,2.6% (inactive)
COc1ccc(-c2csc(NC(=O)CCCc3cccs3)n2)cc1,687,-3.2% (inactive)

Structure (SMILES),cell count [cells],inhibition
COc1cccc(CNC(=O)Cn2c(=O)oc3cc(S(=O)(=O)N4CCCCC4)ccc32)c1,692,25.1% (inactive)
O=C(CN1CCc2cc3c(cc2C1)OCCCO3)Nc1ccccc1,784,77.1% (active)
Cc1ccc(Nc2ccc(C(N)=O)cc2[N+](=O)[O-])cc1,630,-6.1% (inactive)
CC(Nc1nc(C(F)(F)F)nc2ccccc12)c1cccs1 (stereo unspecified),808,-12.3% (inactive)
CC1CCN(c2nc3c(c(=O)[nH]c(=O)n3C)n2CCCc2ccccc2)CC1,572,-14.6% (inactive)
COc1ccc(CCNC(=O)C(=O)NCC2OCCN2S(=O)(=O)c2cccs2)cc1OC (stereo unspecified),689,-12.1% (inactive)
Cc1cc(N2CCCC2)n2nc(C)c(-c3ccccc3)c2n1,697,51.4% (active)
Cc1ccccc1NC(=O)CSc1ccc2nnc(-c3ccccn3)n2n1,640,22.7% (inactive)
N#C/C(=C/c1ccc(N2CCOCC2)o1)C(=O)N1CCOCC1,636,-9.6% (inactive)
CC(NC(=O)CNC(=O)Cc1cccc2ccccc12)c1ccc(S(N)(=O)=O)cc1 (stereo unspecified),734,13.3% (inactive)
COc1ccc(OC)c(-c2csc(-c3cccs3)n2)c1,816,69.1% (active)
Cc1cccnc1CC(C)NC(=O)c1cc(COc2cncc(Cl)c2)on1 (stereo unspecified),704,3.6% (inactive)
CC(C)=CCCC(C)CN1CCC(n2nccc2NC(=O)c2ccccc2)CC1 (stereo unspecified),722,2.9% (inactive)
COc1cccc(/C=C(/CC(=O)Nc2ccc(N3CCOCC3)cc2)c2nc3ccccc3s2)c1,578,77.8% (active)
Cn1nccc1C(=O)NC1CCCc2c1cnn2-c1ccccc1F (stereo unspecified),545,-55.5% (inactive)
COc1ccc(N(Cc2cc3ccc(C)cc3[nH]c2=O)S(=O)(=O)c2ccccc2)cc1,764,-6.7% (inactive)
Cc1sc2nc(SCCO)n(-c3ccccc3)c(=O)c2c1C,835,-15% (inactive)
COc1cc(SC)ccc1C(=O)N(Cc1ccccc1)c1ccccc1,608,-8.6% (inactive)
O=C(c1ccccc1)N1N=C(c2ccccc2O)CC1c1ccc(Br)cc1 (stereo unspecified),868,1.5% (inactive)
CCn1c(=S)sc2c(=O)n(CC(=O)Nc3cccc(Br)c3)c(C)nc21,740,8.5% (inactive)
COc1ccc(NC(=O)CN2C(=O)COc3ccc(S(=O)(=O)N4CCOCC4)cc32)c(OC)c1,694,-1.6% (inactive)
Cc1ccc(NC(=O)CN2CCc3ccccc3C2)cc1,793,7.1% (inactive)
CC(=O)c1ccc(NC(=O)c2sc3nc4n(c(=O)c3c2C)CCCCC4)cc1,749,9.9% (inactive)
CCOCCCNc1nc(-c2ccccc2)nc2ccccc12,835,1.2% (inactive)
Cc1nn(C(C)C(=O)NCCC2=CCCCC2)c(=O)c2nn(-c3ccccc3)c(C)c12 (stereo unspecified),685,-3.8% (inactive)
O=C(Cn1cnc2cc([N+](=O)[O-])ccc2c1=O)NC(=O)NCc1ccccc1,618,-1% (inactive)

Structure (SMILES),cell count [cells],inhibition
CC(C)c1nc(SCC(=O)Nc2cccc(C(=O)O)c2)c2c3c(sc2n1)CCCC3,835,-26% (inactive)
CCOc1ccc(-n2c(SCC(=O)OC)nc3sc4c(c3c2=O)CCN(C)C4)cc1,796,4.9% (inactive)
COc1ccc(/C=N/NC(=O)c2ccccc2)cc1OS(=O)(=O)c1ccccc1,657,-6% (inactive)
CC(=O)Nc1cccc(Nc2nc(-c3cccs3)nc3ccccc23)c1,775,2.7% (inactive)
COc1ccc(C)cc1N(C(=O)Cn1nnc(-c2ccc(C)o2)n1)C(C(=O)NC1CCCC1)c1ccncc1 (stereo unspecified),749,-20.1% (inactive)
CCOC(=O)N1CCN(C(=O)c2ccc3c(=O)n(CCc4ccc(OC)c(OC)c4)c(=O)[nH]c3c2)CC1,684,16.5% (inactive)
CCCc1ccc(-c2csc(NC(=O)Cc3cccs3)n2)cc1,774,71% (active)
CC(=O)N1CCN(c2ccccc2NC(=S)NC(=O)c2cc3ccccc3o2)CC1,682,29.4% (inactive)
Cc1nc2cc(C(F)(F)F)ccc2n1CCNc1nc(-c2cc(Cl)c(N)c(Cl)c2)cs1,750,8.1% (inactive)
COc1ccc(CCNC(=O)CCCCCNC(=O)N2CCn3c2nc2ccccc23)cc1OC,692,0.7% (inactive)
O=C(/C=C/c1ccc([N+](=O)[O-])o1)NNC(=O)c1ccc(F)cc1,473,-82% (inactive)
CCOc1ccccc1-c1cc(C(=O)N/N=C(\C)c2cccnc2)c2ccccc2n1,660,-32% (inactive)
COc1ccc(CCNC(=O)c2ccccc2OCc2ccccc2)cc1,773,-18.7% (inactive)
Cc1ccc(C)c(S(=O)(=O)N2CCCOC2CNC(=O)C(=O)NC2CCCCC2)c1 (stereo unspecified),690,-1.2% (inactive)
Cc1cccc2c1cnn2C(=O)CCC(=O)NC1CCCCC1,740,-7.9% (inactive)
O=C(CCCN1C(=O)/C(=C\c2ccco2)SC1=S)Nc1cccc2ccccc12,553,-6.6% (inactive)
CCOc1ccc(CCNC(=O)Nc2ccccc2)cc1OCC,809,118% (active)
O=C(NCC(=O)N1CCN(c2ccccc2O)CC1)c1ccc2ccccc2c1,679,-1.6% (inactive)
Cc1ccc2sc(N(CCN(C)C)C(=O)/C=C/c3cccs3)nc2c1C,660,4.4% (inactive)
Cc1ccc(NC(=O)O/N=C/c2cccc([N+](=O)[O-])c2)cc1,427,-4.6% (inactive)
CCC(C)(C)NC(=O)C(c1ccc(OC)cc1)N(C(=O)CCC(=O)Nc1cc(C)on1)c1ccc(OC)cc1OC (stereo unspecified),774,2.5% (inactive)
CCOC(=O)CC1C(=O)NCCN1c1nc2c(C)cccn2c(=O)c1/C=C1\SC(=S)N(C(C)CC)C1=O (stereo unspecified),696,36.8% (inactive)
CC(C)c1ccc(NC2CCCN(C(=O)c3ccncc3)C2)cc1 (stereo unspecified),631,-2.4% (inactive)
COc1ccc(C(=O)NC2CC(C)(C)Cc3c2cnn3-c2ccccc2C)o1 (stereo unspecified),621,-21% (inactive)
COc1cc2c(cc1OC)CN(C(=O)c1cc(S(=O)(=O)N3CCCCC3)ccc1Cl)CC2,813,-18.7% (inactive)
Cc1c(C(=O)NCc2ccccc2)cnn1-c1ccccc1,684,56.3% (active)
